# Shown are actives, neighbours in structure and some others; about 4.6% of the full set was active somewhere.
# OX1R antag-1: antagonists of human orexin 1 receptor (OX1R). OX1R-expressing cells, FRET antagonist read-out. inhibition, % at 6.6 µM. actives 1.8% (n = 330,000). AID 485270, 2010; in the data active = inhibition mostly above about 38%, no sharp cut-off; inactive = mostly below about 40%;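 note: 0% = agonist challenge alone and 100% = reference antagonist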
# OX1R antag-2: OX1R (HCRTR1) antagonists, primary screen, fluorescence, CHO/OX1R cells, Fluo-8 calcium, orexin A. Orexin/Hypocretin receptor type 1 (Homo sapiens), O43613. Fluo-8 calcium fluorescence. inhibition, % at 5 µM. actives 0.43% (n = 330,000). AID 434989, 2010;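 active = inhibition above its plate's threshold, mean inhibition of all tested compounds on the plate plus 3 SD, cut at about 37% in these data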;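 note: 0% = orexin A challenge wells and 100% = SB-334867-A antagonist wells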
# CHO parental Ca: ATP-evoked calcium signal inhibitors, parental CHO, primary screen, counter-screen for OX1R antagonist project, cell-based, fluorescence, Fluo-8 calcium dye | parental CHO-K1, ATP-induced calcium, Fluo-8 fluorescence | inhibition, % at 5.6 µM | actives 0.63% (n = 330,000) | AID 463079, 2010;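 active = inhibition above that plate's mean sample inhibition plus 3 SD, cut at about 26% in these data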;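 note: 0% = ATP-challenged DMSO wells and 100% = DMSO wells without ATP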
#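 Test system: untransfected parental CHO cell line; also added: ATP stimulus; dosing: 5.6 µM, single dose; signal: calcium-sensitive Fluo-8 fluorescence; measure: percent inhibition of ATP-evoked calcium rise, normalized to controls; benchmarks: low control ATP plus DMSO, high control DMSO only; replication: one well per compound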
# GPR7 antag: GPR7 receptor antagonists, primary screen, cell-based, fluorescence, single concentration. Neuropeptides B/W receptor type 1 (Homo sapiens), P48145. GPR7-expressing cells, fluorescence antagonist assay. inhibition, % at 4.4 µM. actives 1.1% (n = 290,000). AID 1861, 2009; in the data active = inhibition above about 16%, passing the limit was not always enough;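 note: cells stimulated with the agonist NPW; 0% = agonist with vehicle and 100% = vehicle without agonist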
# Target sequence (P48145 whole entry, looked up): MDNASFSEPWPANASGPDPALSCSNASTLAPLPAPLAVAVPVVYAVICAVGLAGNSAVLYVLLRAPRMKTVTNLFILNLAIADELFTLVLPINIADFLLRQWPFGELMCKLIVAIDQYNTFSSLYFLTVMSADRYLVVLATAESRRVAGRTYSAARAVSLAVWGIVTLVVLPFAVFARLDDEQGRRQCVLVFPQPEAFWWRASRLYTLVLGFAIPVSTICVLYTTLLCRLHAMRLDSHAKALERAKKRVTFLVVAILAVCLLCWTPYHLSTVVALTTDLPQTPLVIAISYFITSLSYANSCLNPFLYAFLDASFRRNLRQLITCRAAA
# TAAR1 antag: human TAAR1 antagonists, primary screen, Fluo-8 calcium fluorescence, CHO RD-HGA16 cells; AID 624466, 2012; inhibition, % at 3 µM; actives 1.5% (n = 360,000); Trace amine-associated receptor 1 (Homo sapiens), Q96RJ0; antagonist;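 active = inhibition above a per-plate cutoff, the mean inhibition of test compounds on that plate plus 3 SD, cut at about 49% in these data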;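 note: 0% = DMSO plus EC80 beta-PEA response and 100% = DMSO alone without agonist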
# Target sequence (Q96RJ0 whole entry, looked up): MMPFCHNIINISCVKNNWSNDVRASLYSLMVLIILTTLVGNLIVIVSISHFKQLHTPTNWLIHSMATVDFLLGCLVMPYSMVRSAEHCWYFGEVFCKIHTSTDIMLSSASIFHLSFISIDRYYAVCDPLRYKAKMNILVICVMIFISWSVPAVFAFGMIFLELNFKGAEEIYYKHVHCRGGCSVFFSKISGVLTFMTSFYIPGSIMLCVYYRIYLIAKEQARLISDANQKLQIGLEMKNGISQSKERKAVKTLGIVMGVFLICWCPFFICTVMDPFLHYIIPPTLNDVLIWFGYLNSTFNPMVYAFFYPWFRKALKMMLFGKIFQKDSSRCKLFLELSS
#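 Assay system: CHO-derived RD-HGA16 cells stably expressing human TAAR1 plus Gα16. Timing: 140 s kinetic read after compound, 140 s after agonist. Technique: kinetic Fluo-8 calcium fluorescence measurement. Measure: % inhibition of agonist calcium response.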
# TAAR1 agonist: human TAAR1 agonists, primary screen, Fluo-8 calcium fluorescence, CHO RD-HGA16 cells | vehicle wells 0%, saturating PEA agonist 100% | activation, % at 3 µM | actives 0.99% (n = 360,000);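 active = activation above the mean activation of all test compounds in the run plus 3 SD, cut at about 38% in these data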
#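 Signal – calcium-sensitive Fluo-8 signal, excitation 470-495, emission 515-575 nm · System – RD-HGA16 (CHO) cells co-expressing Gα16 and hTAAR1 · Incubation – 17-24 h seeding, 75 min 37 °C dye, 30 min RT · Compound dosing – 3 µM single concentration · Repeats – no replicates (n 1)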
# nonsel antag count: nonselective antagonists in TAAR1 counter-screen cells, counter-screen for hTAAR1 antagonist project, cell-based, fluorescence, calcium; shares compounds with TAAR1 antag; counterscreen cell line, antagonist mode; inhibition, % at 3 µM; actives 77% (n = 2,400); AID 651780, 2012; in the data active = inhibition above about 22%;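 note: CHO-Ga16 host cells stimulated with ATP at an EC80 level; 0% = agonist EC80 plus vehicle and 100% = vehicle without agonist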
# TAAR1 antag conf: human TAAR1 antagonists, retest of hits, confirmation, cell-based, fluorescence; shares compounds with TAAR1 antag; TAAR1-expressing cells, fluorescence antagonist read-out; inhibition, % at 3 µM; actives 40% (n = 2,400); in the data active = inhibition above about 49%;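 note: CHO-Ga16 host cells challenged with agonist PEA near its EC80; 0% = agonist at EC80 plus vehicle and 100% = vehicle with no agonist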
# Ga16 ag counter: calcium activation in Ga16-expressing cells, counter-screen for TAAR1 antagonist project, cell-based, fluorescence; AID 651953, 2012; activation, % at 3 µM; shares compounds with TAAR1 antag; agonist counterscreen; actives 18% (n = 2,400); in the data active = activation above about 12%;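 note: 0% = vehicle wells and 100% = saturating stimulus response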
# TAAR1 ag count: TAAR1 activation by candidate antagonists – cell-based, fluorescence, counter-screen for TAAR1 antagonist project | actives 2% (n = 2,400) | hTAAR1 cell line, agonist mode | shares compounds with TAAR1 antag | activation, % at 3 µM; in the data active = activation above about 37%;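 note: CHO cells stably expressing TAAR1 with calcium dye readout; 0% = DMSO vehicle and 100% = full agonist response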
# * marks the source's active call; other numbers are inactive results; x = no result shown.
SMILES,OX1R antag-1,OX1R antag-2,CHO parental Ca,GPR7 antag,TAAR1 antag,TAAR1 agonist,nonsel antag count,TAAR1 antag conf,Ga16 ag counter,TAAR1 ag count
Cc1cccc(N2CCN(S(=O)(=O)c3ccc4[nH]c(=O)ccc4c3)CC2)c1C,5,-15,-1,-15,61*,11,35*,38,11,10
CN1CCN(c2ncnc3c2c(-c2ccccc2)cn3-c2ccc(F)cc2)CC1,0,6,-14,5,60*,10,11,53*,9,28
Cc1ccc(C)c(NC(=O)COc2cccc3c2CCN(Cc2ccccc2)C3=O)c1,6,-40,-30,-9,63*,8,27*,39,5,2
CCc1ccc(NC(=O)CCC(=O)N2CCSc3ccccc32)cc1,17,-24,2,-5,59*,6,25*,40,6,4
CCOc1ccccc1NC(=O)c1cc(-c2ccncc2)nc2c(Cl)cccc12,x,x,x,-3,71*,3,11,47,6,12
O=C(NCCN1C(=O)S/C(=C\c2cccs2)C1=O)c1ccco1,44,-22,-30,-10,-14,0,x,x,x,x
O=C1NC[C@@H](c2ccccc2)OC(=O)[C@H](Cc2ccc(F)cc2)C/C=C\C[C@@H]1CC(=O)N(CCO)Cc1ccccc1,2,0,3,x,67*,27,20,44,9,7
COC(=O)c1ccc(/C(O)=C(\C#N)c2nc3ccccc3s2)cc1,50,-11,7,-9,-1,12,x,x,x,x
CCc1cccc(NC(=O)CCC(=O)N2CCSc3ccccc32)c1,17,3,-4,-8,60*,8,21,40,6,10
COCc1cccc(-c2csc(C(C)(O)c3cccc(F)c3)n2)c1 (stereo not drawn),x,x,x,x,21,3,x,x,x,x
CCn1c(SCC(=O)Nc2sc3c(c2C#N)CCC(C(C)(C)C)C3)nnc1-c1ccco1 (stereo not drawn),5,-11,1,-5,-1,2,x,x,x,x
O=C(OCn1ncc(Cl)c(Cl)c1=O)c1ccc(C(F)(F)F)cc1,x,x,x,-4,66*,13,35*,40,6,7
COc1cccc(OCC(O)CN2CCC(CN3C(=O)c4cccc5cccc(c45)C3=O)CC2)c1 (stereo not drawn),35,-22,-5,-11,-2,4,x,x,x,x
C/C(CCC(C)C)=N\Nc1ccc(S(N)(=O)=O)cc1[N+](=O)[O-],25,-16,-8,-14,14,-3,x,x,x,x
COc1ccc(-c2cc(C(=O)N3CCN(c4ccccc4)CC3)c3ccccc3n2)cc1OC,25,-25,-24,-6,33,24,x,x,x,x
COc1ccc(-c2cc3nc(-c4ccccc4)cc(N4CCN(C(=O)c5ccoc5)CC4)n3n2)cc1,x,x,x,x,48,3,x,x,x,x
Cc1c(C(=O)Nc2cccc([N+](=O)[O-])c2)csc1-c1ccccc1,72*,9,-4,1,81*,14,37*,54*,4,-2
CCNC(=S)N/N=C/c1cc(C)n(-c2ccc(Cl)cc2)c1C,15,-17,-30,1,101*,11,12,77*,8,24
COc1ccc(/C=N/NC(=O)c2cc3c(ccc4ccccc43)o2)cc1OC,x,x,x,-12,53*,7,28*,36,7,3
CN(CCCS(=O)(=O)[O-])c1ccc(/C=C/c2ccc3ccccc3[n+]2C)cc1,x,x,x,-1,-14,2,x,x,x,x
COC(=O)c1cccc(C#CC(NP(=O)(c2ccccc2)c2ccccc2)c2ccccc2)c1 (stereo not drawn),19,-28,-14,x,72*,16,28*,36,2,2
O=C(N[C@@H]1CC[C@@H](CCNC(=O)C2CCOCC2)O[C@@H]1CO)c1ccncc1,x,x,x,x,13,1,x,x,x,x
CCOC(=O)c1c(C)[nH]c(C)c1C(=O)CSc1nc2ccccc2c(=O)n1-c1ccc(F)cc1,19,-36,-35,-9,36,9,x,x,x,x
O=C(NCCCCc1ccccc1)c1cccc(NC(=O)C2CCCC2)c1,x,x,x,x,64*,9,25*,42,10,12
Cc1ccccc1NC(=O)c1nn(C)c(C(=O)Nc2ccccc2C)c1[N+](=O)[O-],8,-9,-14,-6,3,7,x,x,x,x
SMILES,OX1R antag-1,OX1R antag-2,CHO parental Ca,GPR7 antag,TAAR1 antag,TAAR1 agonist,nonsel antag count,TAAR1 antag conf,Ga16 ag counter,TAAR1 ag count
C[C@H]1CN(c2ccc(Br)cc2)C(=O)[C@@H]1CC(=O)Nc1ccccc1,x,x,x,x,-6,5,x,x,x,x
COC(=O)N1C[C@H](OCc2ccc3c(c2)OCO3)[C@H]2C[C@@H]1c1ccccc1O2,x,x,x,x,-39,-2,x,x,x,x
Nn1cnnc1N/N=C/c1ccccc1C(F)(F)F,30,2,4,-13,12,-1,x,x,x,x
CCN(c1ccccc1)S(=O)(=O)c1ccc(OC)c(NC(=O)CN2C(=O)NC(C)(C)C2=O)c1,1,-9,-8,x,5,0,x,x,x,x
O=C(NCc1cccnc1)c1ccc(Cl)c(S(=O)(=O)N2CCCCCC2)c1,25,-41,-23,-23,16,3,x,x,x,x
Cc1[nH]c2ccccc2c1CC(=O)Nc1ccc(Nc2cccnc2)c(-c2cc(F)cc(F)c2)c1,x,x,x,x,2,3,x,x,x,x
COC(=O)[C@]12CCCCC=C1N(Cc1ccc3c(c1)OCO3)C(=O)[C@H](CC(=O)NCC13CC4CC(CC(C4)C1)C3)C2,x,x,x,x,12,4,x,x,x,x

# From PubChem
